# GASC-1 inh = inhibitors of GASC-1 histone demethylase, primary screen, biochemical, fluorescence, DELFIA europium. GST-JMJD2C(1-420) H3K9me3 demethylation. inhibition, % at 2.35 µM. 0.069% of 330,000 active;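 active = more than half of a compound's replicate wells show inhibition beyond 50%, single wells judged on their own value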;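 note: signal counts dimethyl H3K9 product captured on neutravidin plate; 0% = median of DMSO wells and 100% = 0.3 times that DMSO median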
# PGE2 EP2 inh = human EP2 receptor antagonists, primary screen, TR-FRET cAMP, C6 glioma cells. Prostaglandin E2 receptor EP2 subtype (Homo sapiens), P43116. C6 glioma cells expressing human EP2; cells stimulated with saturating PGE2. inhibition, % at 25 µM. 0.52% of 260,000 active. AID 1422, 2008;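 active = percent inhibition above 40 after rounding to a whole number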;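 note: rat C6 glioma host cells with rolipram phosphodiesterase inhibitor present; the protocol text gives 20 µM as final concentration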
# Target sequence (P43116 whole entry, looked up): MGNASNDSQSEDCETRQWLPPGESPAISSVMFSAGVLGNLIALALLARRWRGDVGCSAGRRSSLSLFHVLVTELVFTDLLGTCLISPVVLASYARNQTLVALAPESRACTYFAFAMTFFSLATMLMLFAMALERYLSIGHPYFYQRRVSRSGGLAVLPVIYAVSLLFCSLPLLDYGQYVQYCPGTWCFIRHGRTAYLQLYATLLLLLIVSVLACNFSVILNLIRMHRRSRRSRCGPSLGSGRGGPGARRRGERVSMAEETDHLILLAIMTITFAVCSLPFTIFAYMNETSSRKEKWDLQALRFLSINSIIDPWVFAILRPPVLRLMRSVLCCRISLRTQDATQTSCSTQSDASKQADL
# Furin inh = human furin inhibitors, primary screen, biochemical, fluorescence intensity | P09958 | purified furin, fluorogenic substrate cleavage | inhibition, % at 20 µM or 30 µM | 0.061% of 220,000 active | AID 463115, 2010; in the data active = inhibition above about 25%
# EP2 modulator = EP2 receptor modulators, cAMP readout, primary screen, cell-based, HTRF cAMP, PGE2 stimulation. induction, % at 25 µM. 0.83% of 260,000 active. EP2-expressing cells, cAMP HTRF FRET, PGE2 co-stimulation;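 active = compounds whose cAMP rise, as percent of the full-agonist control response, exceeds 60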;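 note: rat C6 glioma line stably carrying human EP2 under a CMV promoter; the protocol text gives 20 µM as final concentration; 100% = response of wells given 1 µM PGE2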
# NR2E3 ag-1 = NR2E3 agonists in two-hybrid cells, primary screen, cell-based, luminescence, CHO-S, Gal4-NCOR/VP16-NR2E3; Photoreceptor-specific nuclear receptor (Homo sapiens), Q9Y5X4; luciferase; inhibition of corepressor binding, % at 3.98 µM; 0.35% of 360,000 active; AID 602229, 2012;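 active = inhibition above the mean of all tested compounds plus 3 SD, cut at about 70% in these data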;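 note: 0% = DMSO with NR2E3 transfected cells and 100% = cells lacking NR2E3 construct; higher means lower luciferase signal from less NR2E3 corepressor binding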
# NR2E3 ag-2 = inhibitors of NR2E3-RetCOR corepressor binding, primary screen, NR2E3 agonist project, biochemical, TR-FRET, GST-NR2E3, biotin-RetCOR; Photoreceptor-specific nuclear receptor (Homo sapiens), Q9Y5X4; 1536-well; inhibition of corepressor binding, % at 4.78 µM; 0.12% of 320,000 active;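 active = percent inhibition above the cutoff of mean plus 3 SD of all tested compounds, set per screening campaign, cut at about 20% in these data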;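 note: 0% = DMSO wells and 100% = biotin wells as full block of FRET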
#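 Test system: GST-NR2E3 and biotin-RetCOR proteins | Quantity: 1.35 nM GST-tagged NR2E3 final | Medium: Tris pH 7.5 | Also added: 7 nM biotin-RetCOR | Dosing: Compound at 4.8 µM, single dose | Timing: 5 h at 4 °C | Detection: Time-resolved FRET | Read-out basis: Percent inhibition | Benchmarks: Biotin wells as high control, 0.6% DMSO wells as low control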
# The depositor's hits bear a star; . = no result shown. Rows were chosen to be rich in hits. Some 1.3% of all compounds tested hit in one or more screens of this group.
SMILES,GASC-1 inh,PGE2 EP2 inh,Furin inh,EP2 modulator,NR2E3 ag-1,NR2E3 ag-2
O=C(O)C(Oc1nc(=S)[nH]c(=S)[nH]1)(c1ccc(Cl)cc1)c1ccc(Cl)cc1,.,49.7*,.,8.5,.,.
O=C1NC(=O)C(=Cc2ccc(Br)s2)C(=O)N1,.,115.2*,.,-91.8,.,.
COc1ccc2c(c[n+](C)c3c4cc5c(cc4ccc23)OCO5)c1OC,.,117.8*,.,-26.4,.,.
CC(C)C(=O)N1CCCc2cc(C(O)CN3CC=C(c4ccc(F)cc4)CC3)ccc21 (centres undefined),.,6.2,.,-55.1,.,.
COC1/C=C/C=C(\C)Cc2cc(O)c(Cl)c(c2)N(C)C(=O)CC(OC(=O)C(C)C)C2(C)OC2C(C)C2CC1(O)NC(=O)O2 (centres undefined),.,.,.,.,33.5,.
CCOC(=O)C1=C(C)OC(N)=C(C#N)C12C(=O)N(Cc1ccccc1)c1ccccc12 (centres undefined),.,6.0,.,45.5,.,.
C=C1C2CC[C@H]3[C@]4(C)C[C@H](OC5OC(CO)C(OS(=O)(=O)O)C(OS(=O)(=O)O)C5OC(=O)CC(C)C)C[C@@H](C(=O)O)[C@H]4CC[C@]3(C2)[C@H]1O (some centres undefined),.,10.2,.,-2.6,.,.
Nc1ccc(CC(N)c2csc(Nc3ncccn3)n2)cc1 (centres undefined),.,.,.,.,-33.3,.
N=C(N)SCc1ccc(Cl)c2ccccc12 (tested in a mixture with another compound),.,61.2*,.,-54.5,.,.
Cc1[nH]c2ccc(F)cc2c1CC(=O)N(CCN(C)C)Cc1ccccc1F,.,4.8,.,-81.3,.,.
C[C@H]1CC[C@]2(NC1)O[C@H]1C[C@H]3[C@H]4CC=C5C[C@@H](O)CC[C@]5(C)[C@@H]4CC[C@]3(C)[C@H]1[C@@H]2C,.,57.7*,.,7.4,.,.
COc1ccc2c(c1O)-c1c(OC)c(OC)cc3c1[C@H](C2)N(C)CC3,.,11.2,.,17.1,-3.9,3.6
COC(=O)c1c(C)n(Cc2ccco2)c2ccc(O)cc12,10.1,5.6,-8.0,3.6,-2.8,4.8
Nc1ccc(S(=O)(=O)c2ccc(NCN3C(=O)NC(=O)C(=O)C3=O)cc2)cc1,.,43.6*,.,14.4,.,.
O=C1C(Cl)C(CCl)CN1c1cccc(C(F)(F)F)c1 (centres undefined),.,14.0,.,-41.6,.,.
O=C1N[C@]2(CN3CCC2CC3)C(=O)N1CN(Cc1ccccc1)c1ccccc1,.,53.5*,.,7.7,.,.
N#Cc1c(Br)n(C2OC(CO)C(O)C2O)c2ncnc(N)c12 (centres undefined),.,.,.,.,42.7,.
COCc1cc(OC(=O)N(C)C)nc2c1c(C)nn2C,62.8*,3.2,-23.9,-17.3,6.4,-1.8
COC(=O)c1c(C)ccc2c(O)c3c(cc12)C(=O)c1c2c(cc(O)c1C3=O)[C@@]1(C)O[C@@](C)(O2)[C@@H](O)[C@H](N(C)C)[C@H]1O,.,42.4*,.,12.2,.,.
Cc1nc2ccccc2c(=O)n1-c1c(Cl)cccc1Cl,.,.,.,.,-28.2,.
Cc1cc(OC(=O)N(C)C)nc2c1c(C)nn2C,-2.1,4.8,-18.2,19.7,20.4,0.7
NC1(CO)COC(c2cccnc2)OC1 (centres undefined),.,7.1,.,23.4,.,.
COc1cccc(CNC(=O)CN2C3CCC2CC(O)(c2ccco2)C3)c1 (centres undefined),.,.,.,-34.7,.,.
C[C@@H]1CC[C@@]2(OC1)OC1C(O)C3C4CC[C@H]5C[C@H](O[C@@H]6O[C@H](CO)[C@H](O[C@@H]7O[C@H](CO)[C@@H](O)[C@H](O[C@@H]8OC[C@@H](O)[C@H](O)[C@H]8O)[C@H]7O[C@@H]7O[C@H](CO)[C@H](O)[C@H](O[C@@H]8O[C@H](CO)[C@@H](O)[C@H](O)[C@H]8O)[C@H]7O)[C@H](O)[C@H]6O)[C@H](O)C[C@]5(C)C4CC[C@]3(C)C1[C@@H]2C (some centres undefined),.,116.5*,.,-37.8,.,.
O=C(C[C@H](c1ccccc1)c1c(O)c2ccccc2oc1=O)c1ccccc1,.,45.7*,.,11.9,.,.
SMILES,GASC-1 inh,PGE2 EP2 inh,Furin inh,EP2 modulator,NR2E3 ag-1,NR2E3 ag-2
Nc1ccc([As](=O)(O)O)cc1,-4.2,16.2,-10.7,32.6,-11.7,0.3
CNc1ccc2oc(C[C@H]3O[C@@]4(CC[C@H]3C)O[C@H]([C@H](C)C(=O)c3ccc[nH]3)[C@H](C)C[C@H]4C)nc2c1C(=O)O,18.1,70.9*,-30.6,56.9,3.9,0.4
CCOC(=O)c1c(C)n(Cc2ccco2)c2ccc(OC)cc12,-13.2,14.3,1.6,63.8*,-3.1,2.2
COc1ccc(CN2C3CCC2CC(O)(c2ccccc2F)C3)cc1OC(C)C (centres undefined),.,5.6,.,-13.4,.,.
O=C(CN1C2CCC1CC(O)(c1ccco1)C2)NCc1ccc(F)cc1 (centres undefined),.,.,.,-14.1,.,.
O=C(CN1C2CCC1CC(O)(c1ccccc1F)C2)NC1CCS(=O)(=O)C1 (centres undefined),.,7.1,.,6.9,.,.
CC1(C)CC(=N[N-]C(N)=[SH+])CC(C)(C)N1.CC1(C)CC(=N[N-]C(N)=[SH+])CC(C)(C)N1.[Ni],.,50.9*,.,-5.7,.,.
Cc1ccc(C[n+]2c(-c3ccc(C)cc3)cc(-c3ccc(C)cc3)cc2-c2ccc(C)cc2)cc1,-5.4,.,.,.,99.3*,1.5
COc1cc2cc(c1Cl)N(C)C(=O)C[C@H](OC(=O)C(C)C)[C@]1(C)O[C@H]1[C@@H](C)[C@H]1C[C@](O)(NC(=O)O1)[C@@H](OC)/C=C\C=C(\C)C2,.,52.2*,.,23.2,.,.
COc1ccc(/C=C2\C(=O)C3CCN2CC3)cc1OC,.,13.5,.,-20.8,.,.
O=C(O)C[C@@H]1OCC=C2CN3CC[C@]45c6ccccc6N[C@H]4[C@H]1[C@H]2C[C@H]35,.,50.9*,.,0.6,.,.
CCn1nc(-c2ccccc2)nc2c(=O)n(C)c(=O)nc1-2,-3.3,42.6*,-14.8,-88.4,88.5*,41.3*
CN(C)CCN(C(=O)Cc1ccc2c(c1)CCC2)C1CCN(C)CC1,.,6.6,.,-38.1,.,.
FC(F)(F)c1nc2ccc(SSc3ccc4nc(C(F)(F)F)[nH]c4c3)cc2[nH]1,.,78.9*,.,21.0,.,.
CCc1nc2ccccc2c(=O)n1-c1ccccc1[N+](=O)[O-],8.2,49.0*,-17.5,5.6,-13.7,-5.2
CCCCN1CCC(O)(c2ccccc2)C(C(=O)c2ccccc2)C1 (centres undefined),0.0,13.9,34.1*,38.8,1.4,3.8
C[N+]1(C)[C@@H]2CC[C@H]1CC(OC(=O)[C@@H](CO)c1ccccc1)C2 (some centres undefined),-0.3,49.5*,.,20.1,0.9,-3.5
CN1/C(=C\C=C2C(=O)NC(=O)NC2=O)C(C)(C)c2ccccc21,-6.8,7.9,27.9*,0.4,-10.7,-0.1
CN1/C(=C\C=Nc2ccccc2)C(C)(C)c2ccccc21,3.0,21.5,-7.1,6.2,-1.1,0.3

# Source: PubChem BioAssay
